PRMT1 FP inh: blocks human protein arginine methyltransferase 1. recombinant PRMT1, activity-based probe fluorescence polarization. hit rate 1.3% among 370,000. AID 652257. Q99873. inhibition, % at 2.79 µM;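 active = inhibition above about 21% made by adding two undisclosed values, limit read from the data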
TCR-CD3 inh: inhibitors of human TCR-CD3 interaction | TAMRA-labeled TCR probe fluorescence, biochemical | inhibition, % at 9.4 µM | hit rate 0.37% among 360,000;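 also: recombinant mutant TCR 2C K166C tagged with TAMRA read by polarization; 0% = receptor in buffer alone and 100% = receptor with positive control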
HTRA1 inhibitor: HTRA1 (human) protease inhibition. recombinant HTRA1, FP-rhodamine activity-based probe, fluorescence polarization. inhibition, % at 5.96 µM. hit rate 0.5% among 340,000; in the data active = inhibition above about 36%;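 also: 0% = enzyme with DMSO and 100% = wells lacking enzyme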
SIAE primary: blocks human sialic acid acetylesterase. AID 1053197. SIAE FP-Rh probe binding, fluorescence polarization. inhibition, % at 9.66 µM. hit rate 0.69% among 370,000. Q9HAT2;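 active = inhibition above a cutoff: mean of compounds within the control limits plus 3 SD of those, cut at about 17% in these data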;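 also: 0% = plate median of compound wells and 100% = probe without SIAE protein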
Target sequence (Q9HAT2 whole entry, looked up): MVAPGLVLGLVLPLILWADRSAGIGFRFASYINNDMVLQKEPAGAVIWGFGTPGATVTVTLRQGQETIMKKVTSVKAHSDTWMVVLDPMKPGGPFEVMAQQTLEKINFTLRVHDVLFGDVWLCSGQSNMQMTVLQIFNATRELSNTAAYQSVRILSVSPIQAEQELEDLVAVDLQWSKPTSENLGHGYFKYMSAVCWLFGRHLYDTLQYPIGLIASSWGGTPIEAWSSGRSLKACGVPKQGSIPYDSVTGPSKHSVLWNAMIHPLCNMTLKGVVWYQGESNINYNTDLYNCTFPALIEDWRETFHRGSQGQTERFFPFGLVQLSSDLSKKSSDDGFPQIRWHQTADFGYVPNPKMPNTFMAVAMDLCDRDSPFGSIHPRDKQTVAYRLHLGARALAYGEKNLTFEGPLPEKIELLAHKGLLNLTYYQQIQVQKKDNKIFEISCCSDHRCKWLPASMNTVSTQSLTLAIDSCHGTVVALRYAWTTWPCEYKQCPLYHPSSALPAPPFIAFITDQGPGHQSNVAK
ABHD4 inh: inhibitors of mouse ABHD4. Q8VD66. purified mABHD4, FP-Rh probe fluorescence polarization. inhibition, % at 8.92 µM. hit rate 0.54% among 370,000. AID 720543;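 active = inhibition exceeding the mean over every tested compound plus 3 SD, cut at about 30% in these data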;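 also: 0% = plate median of compound wells and 100% = S159A mutant with DMSO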
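System: mouse ABHD4 enzyme, wild type / Medium: HEPES pH 7.0, NaCl, Pluronic buffer / Reagent: FP-Rh activity-based fluorescent probe / Control set: S159A mutant high control, sample median low control / Detection: fluorescence polarization with parallel and perpendicular emission, 525/598 nm / Schedule: 45 min + 60 min at 25 °C / Compound dosing: 8.92 µM, single dose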
HTRA1 inh conf: confirmation of human HTRA1 inhibitors. recombinant HTRA1, FP-rhodamine activity-based probe, fluorescence polarization. shares compounds with HTRA1 inhibitor. hit rate 66% among 1,600. inhibition, % at 5.96 µM;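 active = mean inhibition over three repeats above a set limit taken from the earlier primary screen, cut at about 37% in these data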;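 also: 0% = HTRA1 with DMSO and 100% = wells lacking HTRA1; inhibitors block probe binding so polarization drops and inhibition rises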
BSA probe FL: interferes with TAMRA-BSA probe, flagging TCR-CD3 hits | shares compounds with TCR-CD3 inh | TAMRA-labeled BSA probe fluorescence counterscreen | inhibition, % at 9.4 µM | hit rate 10% among 1,200 | AID 652035; in the data active = inhibition above about 23%;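 also: 0% = buffer low control and 100% = reference high control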
TCR-CD3 inh conf: confirmation of human TCR-CD3 interaction inhibitors. TAMRA-labeled TCR probe fluorescence binding assay. AID 652036. shares compounds with TCR-CD3 inh. hit rate 48% among 1,200. inhibition, % at 9.4 µM
PRMT1 confirm: confirmation of human PRMT1 inhibitors | shares compounds with PRMT1 FP inh | recombinant His-PRMT1, activity-based probe fluorescence polarization | inhibition, % at 2.79 µM | hit rate 42% among 3,300;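 active = mean inhibition across replicates above the hit cutoff derived for the earlier primary screen, cut at about 22% in these data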
mABHD4 conf: confirmation of mouse ABHD4 inhibitors; shares compounds with ABHD4 inh; purified mABHD4, FP-Rh probe fluorescence polarization; inhibition, % at 8.92 µM; hit rate 55% among 1,800;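 active = mean inhibition across replicates above the hit cutoff set in the primary screen, cut at about 30% in these data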;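 also: 0% = wild-type ABHD4 with DMSO and 100% = catalytically dead S159A mutant with DMSO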
SIAE confirm: human SIAE inhibition, confirmation. SIAE FP-Rh activity-based probe, fluorescence polarization. shares compounds with SIAE primary. hit rate 13% among 2,300. inhibition, % at 9.66 µM;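 active = mean inhibition of the replicates above the hit cutoff set in the primary screen, cut at about 17% in these data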;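 also: 0% = SIAE with DMSO and probe and 100% = probe without SIAE; inhibitors lower polarization as more probe stays unbound to SIAE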
* hit, by the source's call. This is a sample that favours compounds with a hit; in the whole collection about 2.7% have one here. Rule as the data show it, unless noted: active = inhibition above about 19%; inactive = the rest.

How did c1cc2c3c(cccc3c1)NN=N2 do in these assays?
PRMT1 FP inh: 5.6; TCR-CD3 inh: -1.2; HTRA1 inhibitor: 37.3*; SIAE primary: 7.6; ABHD4 inh: 32.8*; HTRA1 inh conf: 33.4; mABHD4 conf: 27.1

What do the screens show for `CCOC(=O)C1=CCC(c2ccc([N+](=O)[O-])cc2)N(S(=O)(=O)c2ccc(C)cc2)C1` (centres undefined)?
PRMT1 FP inh: -2.3; TCR-CD3 inh: 8.0; SIAE primary: -1.4; ABHD4 inh: 1.7

What do the screens show for `COc1ccc(Sc2cccc3c2S(=O)(=O)N(C2CC2)C[C@@H](COCc2ccccc2)O3)cc1OC`?
PRMT1 FP inh: -1.2; TCR-CD3 inh: 4.0; SIAE primary: -6.7; ABHD4 inh: -14.6

What do the screens show for `Cc1ccc(NC2=C(NC(=O)c3ccccc3)C(=O)c3ccccc3C2=O)cc1Cl`?
PRMT1 FP inh: 11.4; TCR-CD3 inh: 0.8; HTRA1 inhibitor: 44.3*; SIAE primary: 6.6; ABHD4 inh: 30.4*; HTRA1 inh conf: 42.3*; mABHD4 conf: 50.3*

How did C[C@H](CO)N1C[C@H](C)[C@@H](CN(C)S(=O)(=O)c2ccc(F)cc2)Oc2ccc(NC(=O)Nc3ccccc3)cc2C1=O do in these assays?
PRMT1 FP inh: -2.4; TCR-CD3 inh: 2.3; HTRA1 inhibitor: -20.6; SIAE primary: -8.8; ABHD4 inh: -15.1

Results for COc1ccc(C(=S)N2CCNCC2)cc1 ?
PRMT1 FP inh: 0.6; TCR-CD3 inh: -6.5; HTRA1 inhibitor: -0.8; SIAE primary: 1.5; ABHD4 inh: -2.9

Results for Cc1cccc(/C=C/C(=O)c2cc(Br)ccc(=O)c2O)c1 ?
PRMT1 FP inh: 36.7*; TCR-CD3 inh: 0.5; HTRA1 inhibitor: 57.1*; SIAE primary: 8.6; ABHD4 inh: 35.7*; HTRA1 inh conf: 59.0*; mABHD4 conf: 26.4

How did CN1CCN(C(=S)NC(=O)c2ccc(Br)cc2)CC1 do in these assays?
PRMT1 FP inh: -2.3; TCR-CD3 inh: -12.7; SIAE primary: 9.8; ABHD4 inh: -0.6

Results for COC(=O)C1CCN(C(=O)c2ccc(OC)c(S(=O)(=O)N3CCCc4ccccc43)c2)CC1 ?
PRMT1 FP inh: 1.0; TCR-CD3 inh: 4.4; HTRA1 inhibitor: -1.1; SIAE primary: -4.4; ABHD4 inh: -1.2

What do the screens show for `Cc1ccc(C(C)C)c(OCc2ccc(C(=O)N/N=C/c3cccc(O)c3O)cc2)c1`?
PRMT1 FP inh: -3.8; TCR-CD3 inh: 18.4; HTRA1 inhibitor: 83.4*; SIAE primary: 27.9*; ABHD4 inh: 12.2; HTRA1 inh conf: 78.4*; SIAE confirm: -0.5

What do the screens show for `COc1cc(C(=O)NNC(=S)NC(=O)c2ccccc2C)cc(OC)c1OC`?
PRMT1 FP inh: -0.1; TCR-CD3 inh: -6.4; HTRA1 inhibitor: 7.4; SIAE primary: 10.2; ABHD4 inh: 4.5

How did COc1cccc(N=Cc2c(O)n(-c3cccc(C)n3)c(=O)c3ccccc23)c1 do in these assays?
PRMT1 FP inh: -2.6; TCR-CD3 inh: 3.0; HTRA1 inhibitor: -33.5; SIAE primary: -2.1; ABHD4 inh: -13.2

What do the screens show for `Oc1cc(Br)ccc1C=Nc1ccc(N2CCCCC2)cc1`?
PRMT1 FP inh: 3.1; TCR-CD3 inh: 5.1; HTRA1 inhibitor: 52.5*; SIAE primary: 2.9; ABHD4 inh: 36.3*; HTRA1 inh conf: 14.2; mABHD4 conf: 12.8

How did Oc1ccccc1CNc1cccc2cccnc12 do in these assays?
PRMT1 FP inh: 9.1; TCR-CD3 inh: -8.4; HTRA1 inhibitor: 39.5*; SIAE primary: 15.0; ABHD4 inh: 46.6*; HTRA1 inh conf: 4.6; mABHD4 conf: -10.7

Results for C#CCN(Cc1ccco1)C(=O)c1nnc2c3cc(OC)ccc3n(S(=O)(=O)c3ccc(OC)cc3)c2n1 ?
PRMT1 FP inh: 6.1; TCR-CD3 inh: -2.6; SIAE primary: -50.3; ABHD4 inh: 7.2

What do the screens show for `Oc1c(I)cc(I)c2cccnc12`?
PRMT1 FP inh: 5.7; TCR-CD3 inh: 6.0; HTRA1 inhibitor: 72.1*; SIAE primary: 34.4*; ABHD4 inh: 32.7*; HTRA1 inh conf: 65.7*; mABHD4 conf: 28.6

What do the screens show for `O=C(N/N=C/c1ccc(O)c(O)c1)c1ccc(CSc2cccc3cccnc23)cc1`?
PRMT1 FP inh: 7.1; TCR-CD3 inh: 16.1; HTRA1 inhibitor: 56.8*; SIAE primary: 41.5*; ABHD4 inh: 22.9; HTRA1 inh conf: 85.0*; SIAE confirm: 15.5

How did Cc1ccc2c(c1)c1ccc3c(c1n2C)C(=O)C=CC3=O do in these assays?
PRMT1 FP inh: 11.5; TCR-CD3 inh: 0.5; HTRA1 inhibitor: 40.1*; SIAE primary: -8.6; ABHD4 inh: 67.8*; HTRA1 inh conf: 61.6*; mABHD4 conf: 84.8*

How did NC(=S)N=Nc1c(O)cc(O)c2[nH]c(=O)ccc12 do in these assays?
PRMT1 FP inh: 70.1*; TCR-CD3 inh: 29.6*; HTRA1 inhibitor: 60.9*; SIAE primary: 12.1; ABHD4 inh: 33.8*; HTRA1 inh conf: 42.9*; mABHD4 conf: 77.2*

How did Cc1ccc(C(C)C)c(OCc2ccc(C(=O)N/N=C/c3ccc(O)c(O)c3)cc2)c1 do in these assays?
PRMT1 FP inh: 3.2; TCR-CD3 inh: -0.8; HTRA1 inhibitor: 63.2*; SIAE primary: 25.8*; ABHD4 inh: 18.1; HTRA1 inh conf: 55.9*; SIAE confirm: -14.0

Results for O=C(O)c1ccc(CNC(=O)C2CCN(S(=O)(=O)c3ccc4c(c3)OCCO4)CC2)cc1 ?
PRMT1 FP inh: 3.0; TCR-CD3 inh: 5.0; HTRA1 inhibitor: -0.4; SIAE primary: 1.1; ABHD4 inh: 3.4

How did O=C1c2ccccc2C(=O)c2c(Nc3ccc(CCO)cc3)ccc(O)c21 do in these assays?
PRMT1 FP inh: -0.6; TCR-CD3 inh: 0.2; HTRA1 inhibitor: 53.3*; SIAE primary: 12.0; ABHD4 inh: 48.3*; HTRA1 inh conf: 80.5*; mABHD4 conf: 75.5*

Results for Oc1cccc(/C=N/N=C/c2cccc(O)c2O)c1O ?
PRMT1 FP inh: 14.4; TCR-CD3 inh: -4.2; HTRA1 inhibitor: 36.2*; SIAE primary: -11.6; ABHD4 inh: 35.8*; HTRA1 inh conf: 45.0*; mABHD4 conf: 18.6

Source: PubChem BioAssay
